Activity calls are given as the source filed them. No cut-off for these calls is given here.
What was measured:
[1] = target: Histone deacetylase (HDAC1 and HDAC2) (Homo sapiens, UniProt Q13547+Q92769); experiment: Inhibition of HDAC1/HDAC2 in human HeLa cells nuclear extract preincubated for 5 mins before Boc-Lys (acetyl)-AMC substrate addition for 30 mins by microplate reader analysis; format: cell-based
[2] = target: T1, Aminopeptidase N (Sus scrofa, UniProt P15145); experiment: Inhibition of APN in porcine kidney microsomes preincubated for 5 mins before L-leu-p-nitroanilide substrate addition for 30 mins by plate reader analysis
T1 sequence (P15145 whole entry): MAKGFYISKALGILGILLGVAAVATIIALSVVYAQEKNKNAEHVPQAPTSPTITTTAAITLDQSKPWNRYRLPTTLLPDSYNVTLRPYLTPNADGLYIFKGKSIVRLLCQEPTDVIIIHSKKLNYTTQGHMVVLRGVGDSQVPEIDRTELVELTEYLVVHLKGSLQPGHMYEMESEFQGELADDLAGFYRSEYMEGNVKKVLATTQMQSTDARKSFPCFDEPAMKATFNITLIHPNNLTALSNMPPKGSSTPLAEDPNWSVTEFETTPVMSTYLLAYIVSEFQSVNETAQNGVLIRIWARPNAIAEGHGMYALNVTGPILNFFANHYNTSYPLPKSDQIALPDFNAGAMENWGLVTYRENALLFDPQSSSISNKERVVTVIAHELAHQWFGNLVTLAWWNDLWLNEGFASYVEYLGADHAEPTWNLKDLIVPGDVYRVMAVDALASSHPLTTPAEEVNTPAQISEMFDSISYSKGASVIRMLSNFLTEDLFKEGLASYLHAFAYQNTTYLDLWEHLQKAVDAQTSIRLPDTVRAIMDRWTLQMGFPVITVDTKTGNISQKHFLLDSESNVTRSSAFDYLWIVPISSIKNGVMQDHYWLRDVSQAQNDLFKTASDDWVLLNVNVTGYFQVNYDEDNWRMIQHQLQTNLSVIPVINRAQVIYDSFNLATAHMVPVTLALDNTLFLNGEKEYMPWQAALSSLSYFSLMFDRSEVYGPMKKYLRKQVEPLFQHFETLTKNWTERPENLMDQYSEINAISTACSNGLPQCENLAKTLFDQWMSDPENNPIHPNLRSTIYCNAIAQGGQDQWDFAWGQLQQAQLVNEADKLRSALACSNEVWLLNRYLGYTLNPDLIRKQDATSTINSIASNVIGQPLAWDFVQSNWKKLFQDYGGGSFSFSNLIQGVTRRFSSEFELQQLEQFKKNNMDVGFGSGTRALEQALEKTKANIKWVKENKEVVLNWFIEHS

[3] = tested on: H22; experiment: Antimetastasis activity against mouse H22 cells implanted in mouse assessed as inhibition of tumour growth at 80 mg/kg/day, po administered 6 days/week for 2 weeks; format: functional
Method in brief: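 H22 tumour cells given to mice via the caudal vein; animals randomly divided into 3 groups. Control received the same volume of excipient; the other groups received inhibitor orally at 80 mg/kg/day, 6 days/week for 2 weeks.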

[4] = tested on: ES2; experiment: Antiinvasive activity against human ES2 cells assessed as reduction in cell invasion at 150 uM after 8 hrs by crystal violet staining based Matrigel assay; format: functional
Method in brief: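 Matrigel-coated transwell chambers rehydrated 2 h in RPMI-1640 + 1% FBS; lower chamber RPMI-1640 + 10% FBS. Compounds in 1% FBS medium added to the upper chamber with ES-2 cells (1 × 10^5/well) at the same time; invasion 8 h at 37 °C. Non-invaded cells swabbed off; remaining cells fixed, stained with 0.1% crystal violet, counted in five random fields (×100) per insert; mean of three independent experiments.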

[5] = target: Aminopeptidase N (Homo sapiens, UniProt P15144); experiment: Inhibition of APN in human ES2 cells preincubated for 5 mins before L-leu-p-nitroanilide substrate addition for 1 hr by photometry; format: cell-based
Method in brief: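 ES-2 ovarian clear cell carcinoma cell suspension (1 × 10^5 cells/well) used as the APN source in 10 mM PBS pH 7.4; inhibitors in buffer with 0.2% DMSO final. Pre-incubation 5 min at room temperature, then L-Leu-p-nitroanilide added, 1 h at 37 °C. Supernatant after centrifugation read by UV-Vis spectrophotometry; IC50 from regression of concentration/inhibition-rate data.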

Chain of Aminopeptidase N (Homo sapiens, UniProt P15144) (P15144 whole entry): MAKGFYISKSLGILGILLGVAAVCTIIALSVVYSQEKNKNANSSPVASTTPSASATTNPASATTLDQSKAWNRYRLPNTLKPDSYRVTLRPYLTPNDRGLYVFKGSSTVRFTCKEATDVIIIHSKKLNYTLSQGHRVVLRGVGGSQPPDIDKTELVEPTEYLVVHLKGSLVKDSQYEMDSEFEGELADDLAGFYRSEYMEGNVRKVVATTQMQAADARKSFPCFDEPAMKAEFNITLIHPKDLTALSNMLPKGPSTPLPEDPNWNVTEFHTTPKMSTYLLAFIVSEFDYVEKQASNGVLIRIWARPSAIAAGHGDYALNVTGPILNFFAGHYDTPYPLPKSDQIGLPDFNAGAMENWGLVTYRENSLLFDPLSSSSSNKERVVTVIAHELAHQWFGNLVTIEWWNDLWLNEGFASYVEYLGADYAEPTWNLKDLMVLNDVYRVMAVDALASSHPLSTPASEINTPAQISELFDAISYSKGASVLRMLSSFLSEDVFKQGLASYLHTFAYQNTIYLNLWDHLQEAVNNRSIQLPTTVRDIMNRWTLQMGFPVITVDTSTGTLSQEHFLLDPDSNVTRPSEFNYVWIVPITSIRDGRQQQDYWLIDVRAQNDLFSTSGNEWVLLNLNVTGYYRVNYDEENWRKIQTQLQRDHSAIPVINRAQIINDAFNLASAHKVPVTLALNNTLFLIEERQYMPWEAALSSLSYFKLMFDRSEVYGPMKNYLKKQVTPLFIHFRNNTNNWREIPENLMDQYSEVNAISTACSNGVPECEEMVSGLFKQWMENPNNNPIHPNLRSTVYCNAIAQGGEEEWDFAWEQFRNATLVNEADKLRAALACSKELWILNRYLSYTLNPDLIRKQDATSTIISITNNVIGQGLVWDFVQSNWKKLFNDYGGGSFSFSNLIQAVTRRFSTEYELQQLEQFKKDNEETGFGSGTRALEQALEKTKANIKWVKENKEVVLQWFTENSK

## COc1ccc(CNC(=O)N[C@@H](CC(C)C)C(=O)NO)c(OC)c1
[1]
  IC50: > 100000 nM
[2]
  IC50: 460 nM

## CC(C)C[C@H](NC(=O)NCc1c(Cl)cccc1Cl)C(=O)NO
[1]
  IC50: > 100000 nM
[2]
  IC50: 580 nM

## CC(C)C[C@H](NC(=O)Nc1ccccc1)C(=O)NO
[1]
  IC50: > 100000 nM

## CC(C)C[C@H](NC(=O)Nc1ccc(Cl)cc1Cl)C(=O)NO
[1]
  IC50: > 100000 nM
[2]
  IC50: 560 nM

## CC(C)C[C@H](NC(=O)Nc1ccc(F)cc1F)C(=O)NO
[1]
  IC50: > 100000 nM
[2]
  IC50: 340 nM

## CC(C)C[C@H](NC(=O)NCc1ccc(F)c(F)c1)C(=O)NO
[1]
  IC50: > 100000 nM
[2]
  IC50: 420 nM

## COc1ccc(NC(=O)N[C@@H](CC(C)C)C(=O)NO)cc1F
[1]
  IC50: > 100000 nM
[2]
  IC50: 420 nM

## CC(C)C[C@H](NC(=O)[C@@H](O)[C@H](N)Cc1ccccc1)C(=O)O [UBENIMEX]
[3]
  inhibition in vivo at 80 mg/kg/day: 75.9%
[4]
  inhibition: Active
[1]
  IC50: > 100000 nM

## CC(C)C[C@H](NC(=O)Nc1c(F)cccc1F)C(=O)NO
[1]
  IC50: > 100000 nM
[2]
  IC50: 230 nM

## Cc1ccc(NC(=O)N[C@@H](CC(C)C)C(=O)NO)cc1Cl
[1]
  IC50: > 100000 nM
[2]
  IC50: 90 nM

## Cc1cccc(CNC(=O)N[C@@H](CC(C)C)C(=O)NO)c1C
[1]
  IC50: > 100000 nM
[2]
  IC50: 70 nM

## Cc1cccc(C)c1NC(=O)N[C@@H](CC(C)C)C(=O)NO
[3]
  inhibition in vivo at 80 mg/kg/day: 91.7%
[4]
  inhibition: Active
[1]
  IC50: > 100000 nM
[5]
  IC50: 120 nM
[2]
  IC50: 20 nM

## CCc1cccc(CC)c1NC(=O)N[C@@H](CC(C)C)C(=O)NO
[4]
  inhibition: Active
[1]
  IC50: > 100000 nM
[5]
  IC50: 280 nM
[2]
  IC50: 30 nM

## CC(C)C[C@H](NC(=O)NCc1ccc(F)cc1F)C(=O)NO
[1]
  IC50: > 100000 nM
[2]
  IC50: 330 nM

## Cc1ccc(NC(=O)N[C@@H](CC(C)C)C(=O)NO)c(C)c1
[1]
  IC50: > 100000 nM
[2]
  IC50: 180 nM

## CC(C)C[C@H](NC(=O)Nc1c(C(C)C)cccc1C(C)C)C(=O)NO
[1]
  IC50: > 100000 nM
[2]
  IC50: 50 nM

## COc1ccc(NC(=O)N[C@@H](CC(C)C)C(=O)NO)c(OC)c1
[1]
  IC50: > 100000 nM
[2]
  IC50: 460 nM

## Cc1cc(C)c(NC(=O)N[C@@H](CC(C)C)C(=O)NO)c(C)c1
[1]
  IC50: > 100000 nM
[2]
  IC50: 80 nM

## Cc1ccc(CNC(=O)N[C@@H](CC(C)C)C(=O)NO)cc1C
[1]
  IC50: > 100000 nM
[2]
  IC50: 440 nM

## CC(C)C[C@H](NC(=O)NCc1c(F)cccc1F)C(=O)NO
[1]
  IC50: > 100000 nM
[2]
  IC50: 690 nM
